ChEMBL document CHEMBL1141357, “Bioactive polychlorinated bibenzyls from the liverwort Riccardia polyclada” (J Nat Prod, 2007)

Key:
Cladosporium herbarum [1] = assay: Growth inhibition of Cladosporium herbarum at 0.05 mg after 72 hrs; format: functional; settings: read-out: IZ
Summary of the method: (§1)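 TLC bioautography with a given dose applied per spot. Plates were sprayed with Cladosporium herbarum spores (5 × 10^5 cfu) in 4% malt extract medium. Growth-inhibition zones were read after 72 h at 27 °C.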

Artemia salina = assay: Toxicity against brine shrimp by lethality test; format: organism-based; settings: in vivo
Cladosporium herbarum [2] = assay: Growth inhibition of Cladosporium herbarum at 0.25 mg after 72 hrs; format: functional; settings: read-out: IZ; summary of the method: as §1
Cladosporium herbarum [3] = assay: Growth inhibition of Cladosporium herbarum at 0.07 mg after 72 hrs; format: functional; settings: read-out: IZ; summary of the method: as §1
Spodoptera littoralis = assay: Antifeedant activity against Spodoptera littoralis larvae at 10 ug/disk by disk-choice assay; format: functional
Summary of the method: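 Disk-choice feeding test with fifth-instar Spodoptera littoralis larvae at 10 µg/disk. Read-out is FR50: treated area eaten divided by 50% of the untreated area, scored when half of the untreated area had been eaten.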

| SMILES | zone of inhibition at 50 µg/disc (Cladosporium herbarum [1]) [mm] | LC50 (Artemia salina) [ppm] | zone of inhibition at 250 µg/disc (Cladosporium herbarum [2]) [mm] | zone of inhibition at 70 µg/disc (Cladosporium herbarum [3]) [mm] | FR50 (Spodoptera littoralis) |
| --- | --- | --- | --- | --- | --- |
| COc1ccc(CCc2c(Cl)cc(Cl)c(O)c2Cl)cc1Cl | 0 | 1.71 |  |  |  |
| CC(=O)N1CCN(c2ccc(OC[C@H]3CO[C@](Cn4ccnc4)(c4ccc(Cl)cc4Cl)O3)cc2)CC1 [KETOCONAZOLE] |  | 14.9 | 15 |  |  |
| Oc1ccc(CCc2c(Cl)cc(Cl)c(O)c2Cl)cc1Cl |  | 2.39 |  | 20 | 0.43 |
| COc1ccc(CCc2c(Cl)ccc(O)c2Cl)cc1Cl |  | 0.42 |  | 12 | 0.63 |
| COc1ccc(CCc2c(Cl)ccc(O)c2Cl)cc1 | 22 | 0.44 |  |  |  |
